Measurements as given in ChEMBL document CHEMBL3751731, “Ferulic acid-carbazole hybrid compounds: Combination of cholinesterase inhibition, antioxidant and neuroprotection as multifunctional anti-Alzheimer agents” (Bioorg Med Chem, 2016).
Calls of active or inactive are those of the source. The calls are words filed in the database; no cut-off is given here.

Experiments:
[1] = Antioxidant activity assessed as galvinoxyl radical scavenging activity at 10 uM after 19 hrs by UV spectrophotometric analysis; type: physicochemical
Procedure, shortened: (§1)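 Galvinoxyl radical at 2 µM in ethanol, with compounds in ethanol at 1, 2, 10, 50 or 100 µM. Mixture lines used an equimolar (1:1) blend with ferulic acid. A428 was recorded before addition and after 19 h once stable. Percent radical scavenged = (1 − Abst/Abs0) × 100.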

[2] = Antioxidant activity assessed as galvinoxyl radical scavenging activity at 1 uM after 19 hrs by UV spectrophotometric analysis; type: physicochemical; procedure, shortened: as §1
[3] = Antioxidant activity assessed as galvinoxyl radical scavenging activity at 50 uM after 19 hrs by UV spectrophotometric analysis; type: physicochemical; procedure, shortened: as §1
[4] = Antioxidant activity assessed as DPPH radical scavenging activity at 10 uM after 4 hrs by UV spectrophotometric analysis; type: physicochemical
Procedure, shortened: (§2)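 DPPH radical at 0.1 mM in ethanol. Test compounds were in ethanol at 1–100 µM (1, 2, 10, 50, 100). Mixture lines used an equimolar (1:1) blend with ferulic acid. Absorbance was read at 517 nm before addition (Abs0) and after 4 h once stable (Abst). Scavenging % = (1 − Abst/Abs0) × 100.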

Cholinesterase [5] = target: Cholinesterase (Equus caballus, UniProt P81908); assay: Inhibition of equine BChE using BTC as substrate preincubated for 5 mins followed by substrate addition measured after 2 mins by Ellman's assay
Chain of Cholinesterase (Equus caballus, UniProt P81908) (P81908 whole entry): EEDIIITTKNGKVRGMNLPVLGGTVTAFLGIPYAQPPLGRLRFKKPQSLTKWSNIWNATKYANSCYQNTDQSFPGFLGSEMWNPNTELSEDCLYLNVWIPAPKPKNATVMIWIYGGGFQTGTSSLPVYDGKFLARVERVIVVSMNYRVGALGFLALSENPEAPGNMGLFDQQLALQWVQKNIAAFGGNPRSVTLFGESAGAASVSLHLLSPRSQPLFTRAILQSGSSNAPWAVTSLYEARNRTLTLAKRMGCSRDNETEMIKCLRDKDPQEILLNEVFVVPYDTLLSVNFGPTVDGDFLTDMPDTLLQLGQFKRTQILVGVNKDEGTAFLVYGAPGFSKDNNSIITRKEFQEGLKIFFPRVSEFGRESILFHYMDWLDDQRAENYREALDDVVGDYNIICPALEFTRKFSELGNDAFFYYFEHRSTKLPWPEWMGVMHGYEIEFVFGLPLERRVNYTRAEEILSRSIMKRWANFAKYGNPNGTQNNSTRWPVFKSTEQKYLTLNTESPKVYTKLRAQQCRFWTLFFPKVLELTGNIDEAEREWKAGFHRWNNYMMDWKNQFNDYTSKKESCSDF

[6] = Antioxidant activity assessed as DPPH radical scavenging activity at 100 uM after 4 hrs by UV spectrophotometric analysis; type: physicochemical; procedure, shortened: as §2
Acetylcholinesterase [7] = target: Acetylcholinesterase (Electrophorus electricus, UniProt O42275); assay: Inhibition of electric eel AChE using ATC as substrate preincubated for 5 mins followed by substrate addition measured after 2 mins by Ellman's assay
Chain of Acetylcholinesterase (Electrophorus electricus, UniProt O42275) (O42275 whole entry): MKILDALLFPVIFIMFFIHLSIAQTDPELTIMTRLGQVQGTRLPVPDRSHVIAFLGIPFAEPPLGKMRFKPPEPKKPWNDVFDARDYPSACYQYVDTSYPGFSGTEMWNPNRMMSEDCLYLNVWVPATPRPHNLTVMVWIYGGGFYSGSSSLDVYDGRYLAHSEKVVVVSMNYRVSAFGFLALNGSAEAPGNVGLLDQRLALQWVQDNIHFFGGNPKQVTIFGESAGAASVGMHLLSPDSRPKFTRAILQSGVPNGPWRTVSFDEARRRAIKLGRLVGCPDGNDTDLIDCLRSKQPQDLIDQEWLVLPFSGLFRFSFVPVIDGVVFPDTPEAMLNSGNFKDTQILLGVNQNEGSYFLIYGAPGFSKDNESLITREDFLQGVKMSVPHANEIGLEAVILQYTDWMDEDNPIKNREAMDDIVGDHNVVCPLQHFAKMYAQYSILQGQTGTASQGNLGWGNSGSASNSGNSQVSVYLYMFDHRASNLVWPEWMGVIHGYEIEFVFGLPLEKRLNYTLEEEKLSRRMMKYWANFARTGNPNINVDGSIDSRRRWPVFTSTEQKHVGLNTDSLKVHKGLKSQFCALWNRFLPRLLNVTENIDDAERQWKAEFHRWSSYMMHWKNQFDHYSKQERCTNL

[8] = Antioxidant activity assessed as DPPH radical scavenging activity at 2 uM after 4 hrs by UV spectrophotometric analysis; type: physicochemical; procedure, shortened: as §2
[9] = Antioxidant activity assessed as galvinoxyl radical scavenging activity at 100 uM after 19 hrs by UV spectrophotometric analysis; type: physicochemical; procedure, shortened: as §1
[10] = Antioxidant activity assessed as DPPH radical scavenging activity at 50 uM after 4 hrs by UV spectrophotometric analysis; type: physicochemical; procedure, shortened: as §2
[11] = Antioxidant activity assessed as DPPH radical scavenging activity at 1 uM after 4 hrs by UV spectrophotometric analysis; type: physicochemical; procedure, shortened: as §2
[12] = Antioxidant activity assessed as galvinoxyl radical scavenging activity at 2 uM after 19 hrs by UV spectrophotometric analysis; type: physicochemical; procedure, shortened: as §1
Acetylcholinesterase [13] = target: Acetylcholinesterase (Homo sapiens, UniProt P22303); assay: Inhibition of human AChE using ATC as substrate preincubated for 5 mins followed by substrate addition measured after 2 mins by Ellman's assay
Chain of Acetylcholinesterase (Homo sapiens, UniProt P22303) (P22303 whole entry): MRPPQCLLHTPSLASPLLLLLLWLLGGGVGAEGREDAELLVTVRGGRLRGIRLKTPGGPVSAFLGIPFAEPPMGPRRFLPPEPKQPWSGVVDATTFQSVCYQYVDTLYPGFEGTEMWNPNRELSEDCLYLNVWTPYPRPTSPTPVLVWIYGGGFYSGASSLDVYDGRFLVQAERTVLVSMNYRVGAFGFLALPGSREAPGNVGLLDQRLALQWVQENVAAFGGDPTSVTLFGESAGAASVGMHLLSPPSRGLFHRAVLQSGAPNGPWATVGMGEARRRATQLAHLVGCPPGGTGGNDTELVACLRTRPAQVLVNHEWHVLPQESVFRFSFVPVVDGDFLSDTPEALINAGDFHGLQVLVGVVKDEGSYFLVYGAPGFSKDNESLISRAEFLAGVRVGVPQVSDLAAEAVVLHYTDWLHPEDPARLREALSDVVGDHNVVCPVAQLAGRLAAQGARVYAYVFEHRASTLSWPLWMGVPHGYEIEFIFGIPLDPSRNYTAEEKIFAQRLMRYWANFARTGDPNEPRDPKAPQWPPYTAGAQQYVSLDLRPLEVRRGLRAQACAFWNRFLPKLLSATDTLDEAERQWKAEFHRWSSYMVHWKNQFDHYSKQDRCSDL
Procedure, shortened: (§3)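 Ellman's method with DTNB chromogen, acetylthiocholine (AChE) or butyrylthiocholine (BChE) iodide substrate, in potassium phosphate buffer pH 8.0 (KOH-adjusted). Compounds were diluted from ethanol stocks, with a top final concentration of 10^-4 M. At least five concentrations (normally 10^-4–10^-9 M) were run, each in triplicate, read at 412 nm at 25 °C. IC50 values are from inhibition curves, as means of at least three determinations.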

Cholinesterase [14] = target: Cholinesterase (Homo sapiens, UniProt P06276); assay: Inhibition of human BChE using BTC as substrate preincubated for 5 mins followed by substrate addition measured after 2 mins by Ellman's assay; procedure, shortened: as §3
Chain of Cholinesterase (Homo sapiens, UniProt P06276) (P06276 whole entry): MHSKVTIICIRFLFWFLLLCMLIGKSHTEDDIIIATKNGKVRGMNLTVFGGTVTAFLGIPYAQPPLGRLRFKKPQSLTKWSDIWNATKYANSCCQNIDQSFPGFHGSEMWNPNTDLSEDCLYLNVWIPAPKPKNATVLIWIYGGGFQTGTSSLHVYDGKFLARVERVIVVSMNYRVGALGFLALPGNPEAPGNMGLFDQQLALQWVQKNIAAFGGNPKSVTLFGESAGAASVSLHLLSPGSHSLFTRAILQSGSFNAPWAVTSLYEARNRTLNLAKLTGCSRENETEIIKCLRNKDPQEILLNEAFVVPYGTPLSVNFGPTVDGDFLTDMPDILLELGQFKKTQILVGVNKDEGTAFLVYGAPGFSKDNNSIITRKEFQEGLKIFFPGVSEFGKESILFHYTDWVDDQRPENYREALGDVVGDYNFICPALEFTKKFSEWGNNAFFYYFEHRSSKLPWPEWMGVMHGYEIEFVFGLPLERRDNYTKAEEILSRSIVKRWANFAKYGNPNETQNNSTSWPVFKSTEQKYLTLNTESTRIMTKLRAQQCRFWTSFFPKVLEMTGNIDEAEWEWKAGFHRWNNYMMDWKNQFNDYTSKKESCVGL

[15] = Antioxidant activity assessed as galvinoxyl radical scavenging activity at 2 uM after 19 hrs in presence of ferulic acid by UV spectrophotometric analysis; type: physicochemical; procedure, shortened: as §1
[16] = Antioxidant activity assessed as DPPH radical scavenging activity at 10 uM after 4 hrs by UV spectrophotometric analysis in presence of ferulic acid; type: physicochemical; procedure, shortened: as §2
[17] = Antioxidant activity assessed as DPPH radical scavenging activity at 2 uM after 4 hrs by UV spectrophotometric analysis in presence of ferulic acid; type: physicochemical; procedure, shortened: as §2
[18] = Antioxidant activity assessed as galvinoxyl radical scavenging activity at 50 uM after 19 hrs in presence of ferulic acid by UV spectrophotometric analysis; type: physicochemical; procedure, shortened: as §1
[19] = Antioxidant activity assessed as galvinoxyl radical scavenging activity at 1 uM after 19 hrs in presence of ferulic acid by UV spectrophotometric analysis; type: physicochemical; procedure, shortened: as §1
[20] = Antioxidant activity assessed as galvinoxyl radical scavenging activity at 10 uM after 19 hrs in presence of ferulic acid by UV spectrophotometric analysis; type: physicochemical; procedure, shortened: as §1
PC-12 [21] = assay: Neuroprotective effect in rat PC12 cells assessed as alleviation of H2O2-induced toxicity at 1:1 compound to ferulic acid molar ratio after 24 hrs by MTT assay; type: functional, cell-based
Procedure, shortened: (§4)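 PC12 cells (F-12, 10% FBS, 37 °C, 5% CO₂; 2000 cells/well, 24 h pre-culture) were co-treated with compound (0.1, 1, 10, 50; DMSO <0.5%) and H₂O₂ for 24 h. The mixture line used a 1:1 molar blend with ferulic acid. MTT for 4 h, formazan dissolved in DMSO, A540, blank-subtracted. Viability is % of control; three independent trials, mean ± SEM.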

[22] = Antioxidant activity assessed as galvinoxyl radical scavenging activity at 100 uM after 19 hrs in presence of ferulic acid by UV spectrophotometric analysis; type: physicochemical; procedure, shortened: as §1
PC-12 [23] = assay: Neuroprotective effect in rat PC12 cells assessed as alleviation of amyloid beta 42-induced toxicity at 1:1 compound to ferulic acid molar ratio after 24 hrs by MTT assay; type: functional, cell-based
Procedure, shortened: (§5)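 Aβ42 was dissolved in hexafluoroisopropanol, dried to a film, taken up in F-12 and held at 4 °C for 24 h. PC12 cells (2000/well, 24 h pre-culture) were co-treated with this Aβ42 and compound (0.1–50; DMSO <0.5%) for 24 h. The mixture line used a 1:1 blend with ferulic acid. MTT for 4 h, A540; % of control, three independent trials, mean ± SEM.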

[24] = Antioxidant activity assessed as DPPH radical scavenging activity at 50 uM after 4 hrs by UV spectrophotometric analysis in presence of ferulic acid; type: physicochemical; procedure, shortened: as §2
[25] = Antioxidant activity assessed as DPPH radical scavenging activity at 1 uM after 4 hrs by UV spectrophotometric analysis in presence of ferulic acid; type: physicochemical; procedure, shortened: as §2
[26] = Antioxidant activity assessed as DPPH radical scavenging activity at 100 uM after 4 hrs by UV spectrophotometric analysis in presence of ferulic acid; type: physicochemical; procedure, shortened: as §2
[27] = Cytotoxicity against rat PC12 cells at 0.1 to 50 uM incubated for 24 hrs by MTT assay; type: cell-based; conditions: pc-12, 24 h
Procedure, shortened: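 PC12 cells were grown in F-12 with 10% FBS and penicillin/streptomycin at 37 °C, 5% CO₂, seeded at 2000 cells/well and grown 24 h. Compounds were added from DMSO (final <0.5%) for 24 h. MTT (5 mg/mL) was added for 4 h, formazan dissolved in DMSO and A540 read after cell-free blank subtraction. Viability is % of control; three independent trials, mean ± SEM.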

PC-12 [28] = assay: Neuroprotective effect in rat PC12 cells assessed as alleviation of H2O2 -induced toxicity after 24 hrs by MTT assay; type: functional, cell-based; procedure, shortened: as §4
PC-12 [29] = assay: Neuroprotective effect in rat PC12 cells assessed as alleviation of amyloid beta42-induced toxicity after 24 hrs by MTT assay; type: functional, cell-based; procedure, shortened: as §5

SMILES | Activity [1] | Activity [2] | Activity [3] | Activity [4] | IC50 (Cholinesterase [5]) | Activity [6] | IC50 (Acetylcholinesterase [7]) | Activity [8] | Activity [9] | Activity [10] | Activity [11] | Activity [12] | further results
COc1ccc2c(c1)[nH]c1cccc(CN(C(=O)/C=C/c3ccc(O)c(OC)c3)C(C)C)c12 | 23.4% | 1.1% | 51.7% | 68.2% | 13.9 µM | 98% | 58.2 µM | 55% | 87.2% | 72.9% | 45.1% | 8% | –
CC(C)NCc1cccc2[nH]c3ccccc3c12 | – | – | – | – | 8.9 µM | – | 21.6 µM | – | – | – | – | – | IC50 (Acetylcholinesterase [13]): 18 µM; IC50 (Cholinesterase [14]): 8.1 µM
CCN(Cc1cccc2[nH]c3cc(OC)ccc3c12)C(=O)/C=C/c1ccc(O)c(OC)c1 | 40.3% | 11.1% | 78.2% | 71.3% | 19.8 µM | 94.9% | 61.6 µM | 59.2% | 91.9% | 86.4% | 33.1% | 29.2% | –
COc1cc(/C=C/C(=O)N(Cc2cccc3[nH]c4ccccc4c23)C(C)C)ccc1O | 68% | 24.1% | 87.5% | 68.9% | 12.7 µM | 90.9% | 11.1 µM | 56.2% | 90.8% | 84.5% | 44.1% | 55.2% | IC50 (Acetylcholinesterase [13]): 22 µM; IC50 (Cholinesterase [14]): 9 µM
COc1cc(/C=C/C(=O)N(Cc2cccc3[nH]c4ccccc4c23)C2CCCC2)ccc1O | 66.6% | 25.9% | 85.7% | 66.6% | 31.6 µM | 90.3% | > 100 µM | 54.5% | 90.3% | 85.7% | 25.9% | 54.5% | –
CCN(Cc1cccc2[nH]c3ccccc3c12)C(=O)/C=C/c1ccc(O)c(OC)c1 | 55% | 24.7% | 82.8% | 55% | 13.8 µM | 86.3% | 18 µM | 40.1% | 86.3% | 82.8% | 24.7% | 40.1% | –
CCNCc1cccc2[nH]c3cc(Cl)ccc3c12 | – | – | – | – | 1.9 µM | – | 2.1 µM | – | – | – | – | – | Activity [15]: 14.7%; Activity [16]: 60.1%; Activity [17]: 44.7%; Activity [18]: 51.4%; Activity [19]: 11%; Activity [20]: 30.1%; Activity (PC-12 [21]): Active; Activity [22]: 83.2%; Activity (PC-12 [23]): inactive; Activity [24]: 71.4%; IC50 (Acetylcholinesterase [13]): 5.1 µM; Activity [25]: 31.6%; IC50 (Cholinesterase [14]): 7.9 µM; Activity [26]: 93.2%
COc1ccc2c(c1)[nH]c1cccc(CN(C(=O)/C=C/c3ccc(O)c(OC)c3)C3CCCC3)c12 | 37.4% | 14.8% | 66.8% | 67.4% | 25.9 µM | 90.4% | 88.2 µM | 54% | 87.4% | 86.8% | 34.8% | 24% | –
COc1cc(/C=C/C(=O)O)ccc1O [FERULATE] | 33.7% | 6.6% | 52.2% | 63.1% | – | 92.2% | – | 44.4% | 79% | 72% | 30.3% | 15.8% | –
COc1cc(/C=C/C(=O)N(Cc2cccc3[nH]c4ccccc4c23)C2CCCCC2)ccc1O | 23.1% | 3.3% | 42% | 63.1% | 22 µM | 89.2% | > 100 µM | 52.4% | 87.2% | 72% | 30.3% | 12.4% | –
COc1ccc2c(c1)[nH]c1cccc(CN(Cc3ccccc3)C(=O)/C=C/c3ccc(O)c(OC)c3)c12 | – | – | – | – | – | – | > 100 µM | – | – | – | – | – | –
CCN(Cc1cccc2[nH]c3cc(Cl)ccc3c12)C(=O)/C=C/c1ccc(O)c(OC)c1 | 38.1% | 8.3% | 57% | 66% | 3.1 µM | 91.9% | 1.9 µM | 49.1% | 83.2% | 77.3% | 41.8% | 22.4% | Activity [27]: Non-toxic; IC50 (Acetylcholinesterase [13]): 6.9 µM; Activity (PC-12 [28]): Dose-dependent effect; IC50 (Cholinesterase [14]): 2.8 µM; Activity (PC-12 [29]): Dose-dependent effect
COc1ccc2c(c1)[nH]c1cccc(CN(C(=O)/C=C/c3ccc(O)c(OC)c3)C3CCCCC3)c12 | 50.9% | 25.6% | 72% | 50.9% | 20.5 µM | 88.6% | > 100 µM | 47.9% | 88.6% | 82% | 38.6% | 40.9% | –
COc1cc(/C=C/C(=O)N(Cc2ccccc2)Cc2cccc3[nH]c4ccccc4c23)ccc1O | – | – | – | – | – | – | > 100 µM | – | – | – | – | – | –
